MC4R barr agon = MC4R agonists recruiting beta-arrestin, primary screen, cell-based, luminescence, agonist arm of biased-ligand search; U2OS MC4R beta-arrestin complementation; percent of melanotan II response, DMSO zero; activation, % at 8.9 µM; actives 0.98% (n = 360,000); AID 540308, 2011;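 active = activation above a per-plate cutoff, the mean activation of sample wells on that plate plus 3 SD, cut at about 8% in these data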
Target sequence (P32245 whole entry, looked up): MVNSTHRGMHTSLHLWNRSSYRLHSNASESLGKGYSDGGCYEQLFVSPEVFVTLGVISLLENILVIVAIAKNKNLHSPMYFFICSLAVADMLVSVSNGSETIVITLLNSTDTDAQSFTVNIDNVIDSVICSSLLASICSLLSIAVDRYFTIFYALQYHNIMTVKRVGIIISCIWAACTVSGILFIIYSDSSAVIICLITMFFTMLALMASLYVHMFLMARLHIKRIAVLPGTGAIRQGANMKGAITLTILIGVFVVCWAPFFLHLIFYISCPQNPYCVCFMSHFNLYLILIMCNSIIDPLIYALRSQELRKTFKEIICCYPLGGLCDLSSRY
CSC inhib = cancer stem cell viability inhibitors, primary screen, luminescence | inhibition, % at 7.5 µM | cancer stem cell-like cells viability | actives 1.1% (n = 300,000) | AID 2717, 2010; in the data active = inhibition above about 75%; tested in HMLE shEcad cells
TMEM16A act = TMEM16A chloride channel activators or potentiators, primary screen, cell-based, HTS | Anoctamin-1 (Mus musculus), Q8BHY3 | HEK293 TMEM16A/YFP-H148Q/I152L, iodide quench fluorescence; hits give low values | B-score at 10 µM | actives 0.3% (n = 340,000) | AID 623877, 2012;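 active = fluorescence-ratio B-score plate-corrected deviation score at least 3 library SD below zero, with starting fluorescence score within 5 deviations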;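 also: channel opened by trigger with iodide after compound preincubation; score built on the fluorescence ratio of max minus min over baseline; more negative score means more quench and so TMEM16A activation or potentiation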
TMEM16A inh = TMEM16A chloride channel inhibitors, primary screen, cell-based, HTS; Anoctamin-1 (Mus musculus), Q8BHY3; HEK293 TMEM16A/YFP iodide influx fluorescence, ionomycin; normalized B-score (activity score, 25-100; higher = stronger inhibition) at 10 µM; actives 1.2% (n = 310,000); AID 588511, 2011;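 active = ratio plate-corrected score three or more library SD toward inhibition, starting fluorescence score within five deviations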;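 also: score derived from kinetic fluorescence span divided by baseline fluorescence per well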
MC4R antag cAMP = MC4R antagonists of cAMP signaling, primary screen, cell-based, TR-FRET, antagonist arm of biased-ligand search; MC4R-expressing cells, MTII-stimulated cAMP, LANCE TR-FRET; actives 0.48% (n = 360,000); Melanocortin receptor 4 (Homo sapiens), P32245; inhibition, % at 6.5 µM;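 active = inhibition above its plate's cutoff, the mean of tested wells on that plate plus 3 SD, cut at about 29% in these data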;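 also: 0% = Melanotan II alone and 100% = Melanotan II plus saturating MCL0020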
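Test system: U2OS cells stably expressing human melanocortin 4 receptor (MC4R); also added: Melanotan II challenge; compound: 6.5 µM single dose; timing: 30-min compound preincubation, 1-h Melanotan II challenge, 1-h detection, room temperature; signal: Eu-cAMP/anti-cAMP TR-FRET, emission 671 nm; repeats: one well per compound, no replicates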
Beta apoptosis = inhibitors of cytokine-induced beta cell apoptosis, primary screen, luminescence; INS-1E cytokine-induced death, ATP luminescence, 48 h; percent of positive-control rescue, neutral wells zero; protection from apoptosis, % (test concentration not listed); actives 0.8% (n = 300,000);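 active = Every replicate reaches about 75%, or at least half do and their mean reaches it too, limit read from the data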;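 also: 0% = cytokine-treated negative control wells and 100% = positive control rescue; higher means more ATP so stronger rescue from cytokine killing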
* = called active by the depositor; i = inactive; · = no result given. This is a sample that favours compounds with a hit; in the whole collection about 3.8% have one here.

SMILES	MC4R barr agon	CSC inhib	TMEM16A act	TMEM16A inh	MC4R antag cAMP	Beta apoptosis
CCc1ccc(C(=O)NNc2cc(Cl)ccc2Cl)cc1	6	5	i	i	1	92*
CCOC(=O)c1nc(NNC(=O)c2ccc([N+](=O)[O-])cc2)sc1C	-4	65	i	i	3	103*
O=C(NCCOCCOCCNC(=O)c1cccnc1)c1cccnc1	1	-1	i	i	7	120*
O=C(COC(=O)/C=C/c1ccccc1)NC1CCCCC1	0	-22	i	·	17	1
C[C@@H]1CN([C@H](C)CO)C(=O)c2cccc(NC(=O)Nc3ccc(F)cc3)c2O[C@H]1CN(C)C(=O)Nc1ccc(C(F)(F)F)cc1	-2	11	i	·	8	2
O=C(O)CC(C(=O)O)N1C(=O)/C(=C/c2ccc(-c3nc4ccccc4s3)o2)SC1=S (stereo unspecified)	1	2	-7.7*	i	1	-5
Cc1ccc(S(=O)(=O)N2CCCOC2CNC(=O)C(=O)NCCCn2ccnc2)cc1 (stereo unspecified)	0	8	i	i	7	·
Cc1ccc(-c2cc3nc(NCCc4ccncc4)n(C)c(=O)c3s2)cc1	8	·	·	·	23	·
Cc1ccc(S(=O)(=O)Nc2ccccc2N=Cc2ccc([N+](=O)[O-])cc2[N+](=O)[O-])cc1	1	·	i	·	22	·
CC1(C)CC(NC(=O)C2CCN(S(=O)(=O)c3ccc(Cl)c(C(F)(F)F)c3)CC2)CC(C)(C)N1	-1	·	i	·	5	·
Cc1ccc(S(=O)(=O)Nc2ccc(O)c3ccccc23)c(C)c1	-3	31	i	i	-8	96*
CCc1cc2c3c(c1)/C(=C1/SC(N)=NC1=O)C(=O)N3C(C)(C)C=C2C	-2	5	i	100*	-3	-3
Cc1onc(-c2ccccc2Cl)c1C(=O)Oc1cc(N)n(S(=O)(=O)c2ccc(F)cc2)n1	1	·	i	25*	29*	-6
CC1=CC(=C(C#N)c2nc3ccccc3s2)C=C(C)N1c1ccc(F)cc1	0	37	i	i	15	6
O=C(NNC(=O)c1ccccc1OCc1ccc(F)cc1)c1ccccc1O	-2	6	i	i	0	87*
Cc1ccc(C(=O)Nc2nccs2)cc1	-2	-11	i	i	0	1
CC(C)NS(=O)(=O)c1ccc(NC(=O)C(C)OC(=O)CCC2CCCC2)cc1 (stereo unspecified)	8.4*	-6	i	·	9	-3
CCOc1ccccc1CNc1ncnc2ccc(-c3c(C)noc3C)cc12	0	112*	i	·	0	35
CC(/C=C1\SC(=S)N(c2ccc(C(=O)O)cc2)C1=O)=C\c1ccccc1	0	76*	i	i	9	4
Cc1ccc(C2=NCCn3nc4cc([N+](=O)[O-])ccc4c32)cc1	0	-18	i	i	3	-1
Cc1ccccc1NC1=C/C(=N\S(=O)(=O)c2cccs2)c2ccccc2C1=O	-1	-8	i	i	-16	98*
CCOc1cc(C)c(S(=O)(=O)Nc2ccc3cn[nH]c3c2)cc1C	2	-11	i	i	8	89*
C[C@]12CC[C@@H]3c4cc(O)c(O)cc4CC[C@H]3[C@@H]1CC[C@@H]2O	-2	55	i	i	0	-3
Cc1cc(C)c2nc(NNC(=O)c3cc(=O)c4ccccc4o3)sc2c1	-2	79*	i	i	0	4
O=C1C(Nc2ccccc2)=C(N2CCCCC2)C(=O)c2ccccc21	-1	4	i	i	-3	83*
SMILES	MC4R barr agon	CSC inhib	TMEM16A act	TMEM16A inh	MC4R antag cAMP	Beta apoptosis
COc1ccc(N=CC2=C(Nc3ccc(OC)cc3)c3c(C)nn(-c4ccccn4)c3CC2)cc1	·	·	·	i	·	110*
Cc1onc(-c2ccccc2)c1C(=O)NNC(=O)c1ccccc1	0	·	i	·	8	·
O=C(O)Cc1ccc(NC(=O)CCN2C(=O)c3ccc([N+](=O)[O-])cc3C2=O)cc1	-3	·	-6.3*	·	7	·
CCn1cc(C(=O)OCC(=O)c2cc(C)n(-c3cccc(C(F)(F)F)c3)c2C)c(=O)c2ccc(C)nc21	2	13	i	i	1	3
CCCCc1nnc(NC(=O)c2oc3ccccc3c2C)s1	9.1*	9	i	i	-1	-4
CCOC(=O)c1sc2nc(C)nc(N3CCN(S(=O)(=O)c4ccccc4)CC3)c2c1C	-1	23	i	·	18	5
NS(=O)(=O)c1ccc(-c2cccc(/C=C3\SC(=O)NC3=O)c2)cc1	0	20	-4.9*	i	15	1
COc1cc2c(cc1OC)-c1cc(Nc3cccc(C)c3)nc(=O)n1CC2	0	3	·	i	-34	8
CCC(=O)N(C1=C(NC)C(=O)c2ccccc2C1=O)C(C)C	-3	-3	i	i	1	45
Oc1ccc(COCc2ccccc2)c2cccnc12	-1	73	i	i	4	99*
CCC(Sc1nc2ccsc2c(=O)n1Cc1ccc(C(=O)O)cc1)C(=O)Nc1ccc(C)c(Cl)c1 (stereo unspecified)	-3	-15	i	i	21	6
COc1cccc(-c2nn(C)c3sc(C(=O)N4CCN(c5ccccn5)CC4)cc23)c1	1	45	i	25*	-4	44
O=C(Nc1cccc([N+](=O)[O-])c1)N1CCCCCC1	0	5	i	i	3	0
CCOC(=O)c1ccc(NC(=O)NNS(=O)(=O)c2cc(OC)ccc2OC)cc1	-2	-3	i	i	9	-4
CN1/C(=C\C=N\NC(=O)c2ccc(O)cc2)C(C)(C)c2ccccc21	-1	8	i	i	-4	113*
O=C(NNC(=O)c1cc(-c2cccnc2)nc2ccccc12)Nc1ccc(Cl)cc1	-2	50	i	i	12	21
OCC1(Cc2cccc(C(F)(F)F)c2)CCN(Cc2cc3ccccc3o2)CC1	9.2*	33	i	i	19	2
Cc1ccc(-c2cc3nc(-c4ccccc4)cc(N4CCOCC4)n3n2)cc1	2	·	i	·	13	·
